What was measured:
[1] = test system: Mus musculus; experiment: Brain efflux index in wild-type mouse assessed as transport of compound from ipsilateral cerebrum to the circulating blood across the blood-brain barrier at 10 nCi/ml, intracerebral microinjection after 30 mins in presence 100 mM benzylpenicillin OAT inhibitor; details: other, 0.5 h
[2] = Drug uptake in mouse brain ipsilateral cerebrum assessed as radiolabelled compound after 30 mins at 0.1 uM, intracerebral microinjection in presence 100 mM probenecid OAT inhibitor; type: ADME, tissue-based; details: in vivo, other, 0.5 h
In short: (§1)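 Male C57BL/6 wild-type mice under ketamine 100 mg/kg plus xylazine 10 mg/kg i.p., on a stereotaxic frame. 0.2 µL was injected over 2 min into the S2 cortex, 3.8 mm lateral to bregma and 2.5 mm deep. Injectate: [3H]-drug plus [14C]-carboxyl-inulin, 10 nCi/ml each, in ECF buffer pH 7.4. Needle held 4 min. Ipsilateral cerebrum harvested at 30 min and counted by scintillation. Retention normalized to inulin. n=3-4.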

[3] = test system: Mus musculus; experiment: Brain efflux index in Bcrp1 deficient mouse assessed as transport of compound from ipsilateral cerebrum to the circulating blood across the blood-brain barrier at 10 nCi/ml, intracerebral microinjection after 30 mins relative to wild type; type: ADME, organism-based; details: other, 0.5 h
In short: (§2)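 Intracerebral microinjection under ip ketamine (100 mg/kg)/xylazine (10 mg/kg). Stereotaxic needle at 3.8 mm lateral to bregma, 2.5 mm deep, into S2 cortex. 0.2 µL [3H]-drug (10 nCi/ml) with [14C]-carboxyl-inulin (10 nCi/ml) in ECF buffer pH 7.4 given over 2 min. Ipsilateral cerebrum taken at set times, homogenised in 5% BSA and counted by scintillation. Retained/injected ratio normalised to inulin; n=3-4.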

[4] = test system: Mus musculus; experiment: Brain efflux index in wild-type mouse assessed as transport of compound from ipsilateral cerebrum to the circulating blood across the blood-brain barrier at 10 nCi/ml, intracerebral microinjection after 30 mins in presence 100 mM probenecid OAT inhibitor; details: other, 0.5 h
[5] = test system: Brain; experiment: Efflux clearance mouse brain measured per gm of tissue at 0.3 uCi/ml by in vitro brain slice uptake technique; type: ADME
[6] = test system: Mus musculus; experiment: Brain efflux index in wild-type mouse assessed as transport of compound from ipsilateral cerebrum to the circulating blood across the blood-brain barrier at 10 nCi/ml, intracerebral microinjection after 30 mins in presence of 50 mM unlabelled compound; details: other, 0.5 h
[7] = test system: Mus musculus; experiment: Brain efflux index in wild type mouse assessed as transport of compound from ipsilateral cerebrum to the circulating blood across the blood-brain barrier at 10 nCi/ml, intracerebral microinjection after 30 mins in presence 100 mM probenecid OAT inhibitor relative to wild type; details: other, 0.5 h
[8] = Elimination rate constant mouse brain at 10 nCi/ml
[9] = test system: Mus musculus; experiment: Brain efflux index in Mrp2 deficient mouse assessed as transport of compound from ipsilateral cerebrum to the circulating blood across the blood-brain barrier at 10 nCi/ml, intracerebral microinjection after 60 mins; type: ADME, organism-based; details: other, 1 h
In short: as §2

[10] = test system: Mus musculus; experiment: Brain efflux index in Bcrp1 deficient mouse assessed as transport of compound from ipsilateral cerebrum to the circulating blood across the blood-brain barrier at 10 nCi/ml, intracerebral microinjection after 30 mins; type: ADME, organism-based; details: other, 0.5 h
In short: as §2

[11] = test system: Mus musculus; experiment: Brain efflux index in wild type mouse assessed as transport of compound from ipsilateral cerebrum to the circulating blood across the blood-brain barrier at 10 nCi/ml, intracerebral microinjection after 30 mins in presence of 50 mM unlabelled compound relative to wild type; details: other, 0.5 h
[12] = test system: Mus musculus; experiment: Brain efflux index in wild type mouse assessed as transport of compound from ipsilateral cerebrum to the circulating blood across the blood-brain barrier at 10 nCi/ml, intracerebral microinjection after 30 mins in presence 100 mM benzylpenicillin OAT inhibitor relative to wild type; details: other, 0.5 h
[13] = Drug uptake in mouse brain ipsilateral cerebrum assessed as radiolabelled compound after 30 mins at 0.1 uM, intracerebral microinjection; type: ADME, tissue-based; details: in vivo, other, 0.5 h
In short: as §1

[14] = Drug uptake in mouse brain ipsilateral cerebrum assessed as radiolabelled compound after 30 mins at 0.1 uM, intracerebral microinjection in presence of 1 mM unlabelled compound; type: ADME, tissue-based; details: in vivo, other, 0.5 h
In short: as §1

[15] = test system: Mus musculus; experiment: Brain efflux index in wild-type mouse assessed as transport of compound from ipsilateral cerebrum to the circulating blood across the blood-brain barrier at 10 nCi/ml, intracerebral microinjection after 30 mins in presence of 1 mM unlabelled compound; details: other, 0.5 h
[16] = Drug uptake in mouse brain ipsilateral cerebrum assessed as radiolabelled compound after 30 mins at 0.1 uM, intracerebral microinjection in presence of 50 mM unlabelled compound; type: ADME, tissue-based; details: in vivo, other, 0.5 h
In short: as §1

[17] = test system: Mus musculus; experiment: Brain efflux index in wild type mouse assessed as transport of compound from ipsilateral cerebrum to the circulating blood across the blood-brain barrier at 10 nCi/ml, intracerebral microinjection after 30 mins; type: ADME, organism-based; details: other, 0.5 h
In short: as §2

[18] = Drug uptake in mouse brain ipsilateral cerebrum assessed as radiolabelled compound after 30 mins at 0.1 uM, intracerebral microinjection in presence 100 mM benzylpenicillin OAT inhibitor; type: ADME, tissue-based; details: in vivo, other, 0.5 h
In short: as §1

[19] = Elimination half life in mouse brain at 10 nCi/ml, icv; type: ADME, organism-based; details: icv or intrathecal, read-out: beta t1/2 (converted)
In short: (§3)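 Intracerebral microinjection into the S2 cortex of anaesthetized mice, 0.2 µL of [3H]-drug (10 nCi/ml) with [14C]-carboxyl-inulin in ECF buffer. Ipsilateral cerebrum radioactivity was followed over time, up to 60 min for methotrexate. Elimination rate constant keff came from regression of percent remaining versus time, and half-life from keff. n=3-4.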

[20] = test system: Mus musculus; experiment: Brain efflux index in wild type mouse assessed as transport of compound from ipsilateral cerebrum to the circulating blood across the blood-brain barrier at 10 nCi/ml, intracerebral microinjection after 30 mins in presence of 1 mM unlabelled compound relative to wild type; details: other, 0.5 h
[21] = Drug uptake in mouse cerebrum
[22] = test system: Brain; experiment: Ratio of efflux clearance to clearance in brain measured in mouse at 0.3 uCi/ml by in vitro brain slice uptake technique; type: ADME, tissue-based
[23] = test system: Mus musculus; experiment: Brain efflux index in Mrp2 deficient mouse assessed as transport of compound from ipsilateral cerebrum to the circulating blood across the blood-brain barrier at 10 nCi/ml, intracerebral microinjection after 30 mins relative to wild type; details: other, 0.5 h
[24] = test system: Brain; experiment: Elimination half life in mouse brain; type: ADME, tissue-based; details: in vivo
In short: as §3

Row | SMILES | BEI [1] | Drug uptake [2] | BEI [3] | BEI [4] | CL [5] | BEI [7] | k el [8] | BEI [9] | BEI [10] | BEI [12] | Drug uptake [13] | BEI [17] | Drug uptake [18] | half-life [19] | also measured
1 | Nc1nc2[nH]cc(CCc3ccc(C(=O)N[C@@H](CCC(=O)O)C(=O)O)cc3)c2c(=O)[nH]1 [PEMETREXED] | 12.2% | 72.4% | 89.7% | 27.6% | 11.04 µL/min/g | 56.5% | 0.000297 s⁻¹ | 58.3% | 43.9% | 25% | 51.1% | 48.9% | 90% | 39 min | BEI [6]: 4.3%; BEI [11]: 8.8%; Drug uptake [14]: 71.7%; BEI [15]: 28.3%; Drug uptake [16]: 95.7%; BEI [20]: 57.8%
2 | CN(Cc1cnc2nc(N)nc(N)c2n1)c1ccc(C(=O)N[C@@H](CCC(=O)O)C(=O)O)cc1 [METHOTREXATE] | 13.7% | 75.8% | 72.7% | 24.2% | 20.23 µL/min/g | 37.9% | 0.000397 s⁻¹ | 57.2% | 46.4% | 21.4% | 36.2% | 63.8% | 90% | 28.8 min | Drug uptake [21]: 3.2%; Ratio [22]: 0.05; BEI [23]: 90%
3 | CCCC(CCC)C(=O)O [VALPROIC ACID] | – | – | – | – | – | – | – | – | – | – | – | – | – | – | beta t1/2 [24]: 2 min
